For 12 compounds, IC50 and Drug uptake results are on record in ChEMBL document CHEMBL1143122, “Novel analogs of D-e-MAPP and B13. Part 1: synthesis and evaluation as potential anticancer agents” (Bioorg Med Chem, 2008).

In data set [1] the test system is MCF7. The experiment in a line: Antiproliferative activity against human MCF7 cells after 48 hrs. Format: functional, cell-based. Particulars: MCF7, 48 h.
Data set [2] relates to MCF7. Briefly: Drug level in human MCF7 cells at 10 uM per 10^6 cells after 0.5 hrs. Type of data set: ADME, cell-based. Particulars: mcf7, 0.5 h. An outline of the steps: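 MCF7 cells kept in RPMI 1640 with 10% fetal calf serum at 37 °C, 5% CO2, then treated with 10 μM analog. Intracellular analog measured over time by HPLC-MS in positive-ion MRM mode. Quantified against calibration curves made by spiking an artificial matrix with standards plus internal standard, using analyte/IS peak-area ratios and linear regression. Reported as pmol per 1×10^6 cells.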

In the data set on MCF7 [1], `CCCCCCCCCCCCCC(=O)N[C@H](CO)[C@H](O)c1ccc(NC(=O)CCCCC[n+]2ccccc2)cc1.[Br-]` had an IC50 of 20 µM. In the data set on MCF7 [2], this compound showed a Drug uptake of 800 pmol.

`CCCCCCCCCCCCCC(=O)N(C)[C@H](C)[C@@H](O)c1ccccc1` gave an IC50 in the data set with MCF7 [1] of more than 10 µM.

Consider `CCCCCCCCCCCCNC(=O)N[C@@H](CO)[C@@H](O)c1ccc([N+](=O)[O-])cc1`, for which, in the data set on MCF7 [1], the IC50 is more than 10 µM.

In the data set with MCF7 [1], `CCCCCCCCCCCCCC(=O)N(C)[C@H](C)[C@H](O)c1ccccc1` showed an IC50 of more than 10 µM.

For `CCCCCCCCCCCCCC(=O)N(C)[C@@H](C)[C@H](O)c1ccccc1`, in the data set with MCF7 [1], the IC50 is more than 10 µM.

`CCCCCCCCCCCCNC(=O)N[C@H](C)[C@@H](O)c1ccccc1` came in with an IC50 with MCF7 [1] of more than 10 µM.

In the data set with MCF7 [1], `CCCCCCCCCCCCCC(=O)N(C)[C@@H](C)[C@@H](O)c1ccccc1` gave a half-maximal inhibitory concentration (IC50) of more than 10 µM.

On to `CCCCCCCCCCCCNC(=O)N[C@@H](C)[C@H](O)c1ccccc1`, for which, in the data set on MCF7 [1], the IC50 is more than 10 µM.

Consider `CCCCCCCCCCCCN[C@H](C)[C@@H](O)c1ccccc1`, for which the midpoint of inhibition in the data set with MCF7 [1], the IC50, lay at 9 µM.

`CCCCCCCCCCCCNC(=O)N[C@H](CO)[C@H](O)c1ccc([N+](=O)[O-])cc1` showed an IC50 with MCF7 [1] of more than 10 µM.

The compound `CCCCCCCCCCCCCC(=O)N[C@H](CO)[C@H](O)c1ccc([N+](=O)[O-])cc1` displayed an IC50 with MCF7 [1] of 14 µM.

The compound `CCCCCCCCCCCCCC(=O)N[C@H](C)[C@@H](O)c1ccccc1` yielded an IC50 in the data set with MCF7 [1] of 30 µM.
